Experimental data as given in paper PMC7312786 (Biochemistry, 2018).
pIC50: −log10 of the molar value.

Legend:
hpol κ = molecular target: T1, hpol κ (Homo sapiens, UniProt Q9UBT6); assay: Gel-based pol extension assay, hpol κ; format: biochemical
T1 sequence (Q9UBT6 19-526): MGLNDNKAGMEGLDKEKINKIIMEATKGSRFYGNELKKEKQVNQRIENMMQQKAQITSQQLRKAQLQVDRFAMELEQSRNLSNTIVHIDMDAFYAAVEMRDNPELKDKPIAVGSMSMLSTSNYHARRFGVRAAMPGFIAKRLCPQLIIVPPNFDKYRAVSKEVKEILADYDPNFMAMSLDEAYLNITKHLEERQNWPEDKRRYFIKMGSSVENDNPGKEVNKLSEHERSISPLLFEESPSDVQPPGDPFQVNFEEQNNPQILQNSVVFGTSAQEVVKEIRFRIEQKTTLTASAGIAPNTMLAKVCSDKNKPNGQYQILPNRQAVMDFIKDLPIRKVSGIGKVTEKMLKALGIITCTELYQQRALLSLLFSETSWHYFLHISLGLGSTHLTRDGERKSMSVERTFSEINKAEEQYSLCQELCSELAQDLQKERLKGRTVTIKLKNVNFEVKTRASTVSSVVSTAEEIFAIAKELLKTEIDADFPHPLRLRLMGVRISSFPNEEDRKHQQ
Method in brief: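 Gel extension assay with hpol ι core (residues 1–446) or hpol κ core (residues 19–526). Enzyme 2 nM preincubated 5 min with increasing test compound in 50 mM HEPES pH 7.5, 50 mM NaCl, 1 mM DTT, 0.1 mg/mL BSA, 10% glycerol. Started at 37 °C with 200 nM FAM-labeled 13/18-mer primer–template, 10 μM each dNTP, 5 mM MgCl₂. Quench: 20 mM EDTA/95% formamide, 95 °C. Triplicate; IC50 mean ± SD.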

hRev1 = molecular target: T2, hRev1 (Homo sapiens, UniProt Q9UBZ9); assay: Gel-based pol extension assay, hRev1; format: biochemical; conditions: read-out: IC50, hRev1, gel-based assay; best-fit value (95% confidence interval), three experiments
T2 sequence (Q9UBZ9 330-833): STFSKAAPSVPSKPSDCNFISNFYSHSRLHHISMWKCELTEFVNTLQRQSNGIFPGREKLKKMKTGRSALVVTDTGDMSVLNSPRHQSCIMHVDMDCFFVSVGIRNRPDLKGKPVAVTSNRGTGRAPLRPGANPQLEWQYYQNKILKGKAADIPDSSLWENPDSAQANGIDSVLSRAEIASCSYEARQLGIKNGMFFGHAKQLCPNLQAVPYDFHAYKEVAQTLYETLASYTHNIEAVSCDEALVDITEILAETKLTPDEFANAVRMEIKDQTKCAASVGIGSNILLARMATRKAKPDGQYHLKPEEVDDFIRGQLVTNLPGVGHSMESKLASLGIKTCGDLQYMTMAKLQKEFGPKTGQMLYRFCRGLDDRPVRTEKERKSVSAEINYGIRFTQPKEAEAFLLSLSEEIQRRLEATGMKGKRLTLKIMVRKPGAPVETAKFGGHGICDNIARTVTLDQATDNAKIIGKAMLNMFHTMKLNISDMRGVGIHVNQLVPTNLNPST

Dpo1 = molecular target: T3, Dpo1 (Saccharolobus solfataricus, UniProt P26811); assay: Fluorescence-based pol activity assay, Dpo1; format: biochemical, Sulfolobus solfataricus; conditions: 20 μM PNR-7-02
T3 sequence (P26811 1-882): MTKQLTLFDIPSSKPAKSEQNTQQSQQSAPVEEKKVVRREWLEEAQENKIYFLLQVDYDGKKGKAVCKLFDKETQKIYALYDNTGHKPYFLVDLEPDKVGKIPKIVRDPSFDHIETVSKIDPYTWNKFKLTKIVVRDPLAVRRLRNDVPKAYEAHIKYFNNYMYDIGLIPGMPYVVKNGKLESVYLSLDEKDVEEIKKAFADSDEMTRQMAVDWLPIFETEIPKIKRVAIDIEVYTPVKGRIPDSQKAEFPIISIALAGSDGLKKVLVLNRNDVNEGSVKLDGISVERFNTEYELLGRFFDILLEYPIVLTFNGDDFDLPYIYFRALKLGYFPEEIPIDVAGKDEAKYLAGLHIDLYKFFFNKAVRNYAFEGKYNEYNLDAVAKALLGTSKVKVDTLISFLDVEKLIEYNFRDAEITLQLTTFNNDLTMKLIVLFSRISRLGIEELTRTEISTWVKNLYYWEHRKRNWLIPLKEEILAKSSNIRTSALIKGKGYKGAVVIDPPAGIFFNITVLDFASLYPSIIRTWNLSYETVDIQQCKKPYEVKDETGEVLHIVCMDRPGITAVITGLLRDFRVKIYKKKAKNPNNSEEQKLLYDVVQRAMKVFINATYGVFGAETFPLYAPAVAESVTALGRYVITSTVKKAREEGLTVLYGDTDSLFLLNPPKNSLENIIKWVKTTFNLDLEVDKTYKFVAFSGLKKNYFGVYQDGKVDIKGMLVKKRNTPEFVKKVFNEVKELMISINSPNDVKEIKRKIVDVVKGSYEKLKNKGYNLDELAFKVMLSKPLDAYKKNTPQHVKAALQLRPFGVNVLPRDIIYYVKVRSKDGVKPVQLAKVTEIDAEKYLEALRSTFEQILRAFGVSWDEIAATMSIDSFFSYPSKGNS

O=C1NC(=S)NC(=O)C1=Cc1cn(Cc2ccc3ccccc3c2)c2ccc(Cl)cc12 [PNR-7-02, 5-((5-chloro-1-(naphthalen-2-ylmethyl)-1H-indol-3-yl)methylene)-2-thioxodihydropyrimidine-4,6-(1H,5H)-dione]
Increase in IC50 against hpol κ (hpol κ; gel-based assay, relative to hpol η / hRev1): ~3 fold | pIC50 (hpol κ; read-out: IC50, hpol κ, gel-based assay, best-fit value (95% confidence interval), three experiments): 4.66 | pIC50 (hRev1): 5.10 | Effect on catalysis by Dpo1 (Dpo1): not affected at all | Pol activity relative to DMSO control, Dpo1 (Dpo1; mean (±SD)): 118 (±15) %
